Laboratory results from ChEMBL document CHEMBL4321808, “Heteroaryl Phosphonates as Noncovalent Inhibitors of Both Serine- and Metallocarbapenemases” (J Med Chem, 2019).
pKi: −log10 of the molar value. Values after ≈ are worked out from the molar mass of the structure shown.

Experiments:
Escherichia coli [1] = experiment: Inhibition of NDM-1 in Escherichia coli 5980 assessed as potentiation of imipenem-induced antimicrobial activity by measuring imipenem MIC incubated for 18 to 20 hrs by CLSI based method (reference value: 8 ug/ml)
Method in brief: (§1)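 CLSI broth microdilution in MHBII. […] Inoculum about 5×10^5 CFU per well, incubated at 35 °C for 18–20 h. Imipenem MIC read as absence of visible growth.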

[2] = Inhibition of N-terminal 6x-His-tagged VIM-2 (unknown origin) expressed in Escherichia coli Rosetta 2 (DE3) assessed as reduction in nitrocefin hydrolysis by spectrophotometry; parameters: species or system Bacteria
Method in brief: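 Metallo-enzyme assay in 50 mM HEPES pH 7.2 with 50 µM zinc sulfate, 0.01% Triton X-100 and 20 µg/mL BSA, 37 °C. NDM-1 was construct 1 with the His/SUMO tag cleaved, at 2 nM; VIM-2 had its His tag TEV-cleaved, at 0.5 nM. Nitrocefin hydrolysis read at 486 nm; IC50 from sigmoidal fit, Ki by Cheng-Prusoff; mostly duplicate.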

[3] = biological target: Metallo-beta-lactamase type 2 (Klebsiella pneumoniae) (UniProt C7C422); experiment: Inhibition of NDM-1 in Klebsiella pneumoniae 5979 assessed as potentiation of imipenem-induced antimicrobial activity by measuring imipenem MIC incubated for 18 to 20 hrs by CLSI based method (reference value: <[…] ug/ml)
Enterobacter cloacae [4] = experiment: Antimicrobial activity against Enterobacter cloacae 5981 expressing NDM1 assessed as inhibition of microbial growth incubated for 18 to 20 hrs by CLSI based method; type: functional
Method in brief: (§2)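 CLSI broth microdilution in MHBII. Compound tested alone in serial two-fold dilutions, 128–0.12 µg/mL. Inoculum was set to 0.5 McFarland and diluted to about 5×10^5 CFU per well. Plates incubated at 35 °C for 18–20 h. MIC read as the lowest concentration with no visible growth; an un-inoculated plate served as solubility control.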

Escherichia coli [5] = experiment: Antimicrobial activity against Escherichia coli 5980 expressing NDM1 assessed as inhibition of microbial growth incubated for 18 to 20 hrs by CLSI based method; type: organism-based; method in brief: as §2
Pseudomonas aeruginosa = experiment: Antimicrobial activity against Pseudomonas aeruginosa 4698 expressing VIM2 assessed as inhibition of microbial growth incubated for 18 to 20 hrs by CLSI based method; type: organism-based; method in brief: as §2
Enterobacter cloacae [6] = experiment: Inhibition of NDM-1 in Enterobacter cloacae 5981 assessed as potentiation of imipenem-induced antimicrobial activity by measuring imipenem MIC incubated for 18 to 20 hrs by CLSI based method (reference value: 2 ug/ml); method in brief: as §1
Klebsiella pneumoniae [7] = experiment: Antimicrobial activity against Klebsiella pneumoniae 5979 expressing NDM1 assessed as inhibition of microbial growth incubated for 18 to 20 hrs by CLSI based method; type: organism-based; method in brief: as §2
[8] = biological target: Beta-lactamase VIM-2 (Pseudomonas aeruginosa) (UniProt Q9K2N0); conditions: 4698
Klebsiella pneumoniae [9] = experiment: Antimicrobial activity against Klebsiella pneumoniae 4683 expressing KPC2 assessed as inhibition of microbial growth incubated for 18 to 20 hrs by CLSI based method; type: organism-based; method in brief: as §2
[10] = Inhibition of N-terminal 6x-His/Sumo-tagged NDM-1 (29 to 270 residues) (unknown origin) expressed in Escherichia coli BL21 (DE3) assessed as reduction in nitrocefin hydrolysis by spectrophotometry; parameters: species or system Bacteria; conditions: read-out: Ki
Method in brief: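 Metallo-enzyme assay in 50 mM HEPES pH 7.2 with 50 µM zinc sulfate, 0.01% Triton X-100 and 20 µg/mL BSA, 37 °C. NDM-1 was construct 1 with the His/SUMO tag cleaved, at 2 nM; VIM-2 had its His tag TEV-cleaved, at 0.5 nM.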

[11] = Kinetic solubility in pH 7.4 PBS; type: physicochemical; conditions: buffer
Klebsiella pneumoniae [12] = conditions: 4683
[13] = Inhibition of N-terminal 6x-His-tagged Klebsiella pneumoniae KPC2 (25 to 293 residues) assessed as reduction in nitrocefin hydrolysis by spectrophotometry
Method in brief: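 Purified recombinant KPC-2 at 1 nM in 100 mM Tris-HCl pH 7.0 with 0.01% Triton X-100, 37 °C, reaction started by enzyme. IC50 from sigmoidal fit; Ki by Cheng-Prusoff using the nitrocefin Km. Run in duplicate, or once or in triplicate for some compounds.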

Chain of Metallo-beta-lactamase type 2 (Klebsiella pneumoniae) (C7C422 whole entry): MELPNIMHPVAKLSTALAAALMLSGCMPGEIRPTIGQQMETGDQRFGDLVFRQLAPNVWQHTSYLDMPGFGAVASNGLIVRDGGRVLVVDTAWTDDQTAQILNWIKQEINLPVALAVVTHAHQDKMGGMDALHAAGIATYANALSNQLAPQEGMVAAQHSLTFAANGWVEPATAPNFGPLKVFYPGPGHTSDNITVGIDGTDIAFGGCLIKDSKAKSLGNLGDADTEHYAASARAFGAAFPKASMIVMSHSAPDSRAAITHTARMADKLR

Row | SMILES | MIC (Escherichia coli [1]) [µg/mL] | pKi [2] | MIC [3] [µg/mL] | MIC (Enterobacter cloacae [4]) [µg/mL] | MIC (Escherichia coli [5]) [µg/mL] | MIC (Pseudomonas aeruginosa) [µg/mL] | MIC (Enterobacter cloacae [6]) [µg/mL] | MIC (Klebsiella pneumoniae [7]) [µg/mL] | MIC [8] [µg/mL] | MIC (Klebsiella pneumoniae [9]) [µg/mL] | pKi [10] | Kinetic_solubility [11] [µM] | MIC (Klebsiella pneumoniae [12]) [µg/mL] | pKi [13]
1 | O=c1cc(CP(=O)(O)O)c2ccccc2[nH]1 | 2 | 5.19 | 32 | > 128 | > 128 | > 128 | 2 | > 128 | > 64 | > 128 | 3.72 | – | – | –
2 | Cc1cc2oc(=O)cc(CP(=O)(O)O)c2cc1C | – | 5.68 | – | – | – | – | – | – | – | – | 4.35 | – | – | –
3 | Cc1cc(C)c2c(CP(=O)(O)O)cc(=O)[nH]c2c1 | 2 | 5.47 | 64 | > 128 | > 128 | > 128 | 2 | > 128 | > 64 | > 128 | 4.25 | 193 | 1 (≈ 3.74 µM) | 5.66
4 | Cc1cc(C)c2c(CP(=O)(O)O)cc(=O)oc2c1 | – | 6.09 | – | – | – | – | – | – | – | – | 4.47 | – | – | –
